Results pooled from the literature.
Each line is one published result; the experiments were not run side by side.
MAOB: Amine oxidase [flavin-containing] B (MAOB, Homo sapiens, UniProt P27338)
Adora1: Adenosine receptor A1 (Adora1, Rattus norvegicus, UniProt P25099)
CA9: Carbonic anhydrase 9 (CA9, Homo sapiens, UniProt Q16790)
CHRM4: Muscarinic acetylcholine receptor M4 (CHRM4, Homo sapiens, UniProt P08173)
SIRT5: NAD-dependent protein deacylase sirtuin-5, mitochondrial (SIRT5, Homo sapiens, UniProt Q9NXA8)
EDNRB: Endothelin receptor type B (EDNRB, Homo sapiens, UniProt P24530)

Compound	target	test	test system	setting	inhibition [%]
N=c1n(CCN2CCCCC2)c2ccccc2n1CC(O)c1cccc(Br)c1 (centres unmarked)	KCNU1 (Homo sapiens, UniProt A8MYU2)	ion current, inhibitor, patch clamp	HEK293	10 µM	17
O=C(Nc1ccc(Br)cc1)c1ccccn1	MAOB	enzyme activity, inhibitor	–	1 µM, 20 min	85
CC(C)N1CCCn2c1nc1c2c(=O)n(C)c(=O)n1C	Adora1	ligand displacement, radioligand	–	25 µM, cell membranes	38
O=C(Nc1cc(Cl)cc(Cl)c1)c1cc(Cl)ccc1O	MAOB	enzyme activity, inhibitor	–	1 µM, 20 min	0
CS(=O)(=O)Nc1cccc2cccnc12	Lactoylglutathione lyase (GLO1, Homo sapiens, UniProt Q04760)	enzyme activity, inhibitor, absorbance	–	50 µM	> 21
O=C1NC(=S)C(=Cc2cn(-c3ccccc3)nc2-c2ccc(Br)cc2)S1	CA9	enzyme activity, inhibitor	–	10 µM	83.7
CN(C)C1CCN(CC#Cc2nn(C3CCCC3)c3nc(NCc4ccccc4)ncc23)C1 (centres unmarked)	Serine/threonine-protein kinase N1 (PKN1, Homo sapiens, UniProt Q16512)	enzyme activity, inhibitor, FRET	–	10 µM	4
CCOC(=O)C1CSc2[nH]c(=O)sc2C1c1cn(-c2ccccc2)nc1-c1ccccc1 (centres unmarked)	CA9	enzyme activity, inhibitor	–	10 µM	75.5
CCC(C)N1CCCn2c1nc1c2c(=O)n(C)c(=O)n1C (centres unmarked)	Adora1	ligand displacement, radioligand	–	25 µM, cell membranes	40
O=C(c1ccc(Cl)cc1)N(Cc1ccccc1)C1CCCCC1	Histamine H1 receptor (HRH1, Homo sapiens, UniProt P35367)	cell-free assay	–	10 µM	-0.7
N#Cc1cc(Cn2c(N3CCCC3)nc3ccccc32)ccc1F	CHRM4	ligand displacement	–	10 µM	-6.19
O=C(Nc1ccc([N+](=O)[O-])cc1Cl)c1ccccc1	MAOB	enzyme activity, inhibitor	–	1 µM, 20 min	25
CCOC(=O)C1CSc2[nH]c(=O)sc2C1c1cn(-c2ccccc2)nc1-c1ccc(Br)cc1 (centres unmarked)	CA9	enzyme activity, inhibitor	–	0.1 µM	42.2
CCN(CC)c1ccc(C2Nc3ccc(C(=O)c4ccccc4)cc3NC3=C2C(=O)CC(C)(C)C3)cc1 (centres unmarked)	CHRM4	ligand displacement, radioligand	–	10 µM	-1
O=C(Nc1ccccc1)c1ccc(Cl)cc1	MAOB	enzyme activity, inhibitor	–	1 µM, 20 min	24
CCOC(=O)C1CSc2[nH]c(=O)sc2C1c1cn(-c2ccccc2)nc1-c1ccc(Cl)cc1 (centres unmarked)	CA9	enzyme activity, inhibitor	–	10 µM	86.3

Compound	target	test	test system	setting	inhibition [%]
COc1cc(NC(C)=O)c(Cl)cc1C(=O)Nc1nccs1	CHRM4	cell-free assay	–	10 µM	16.7
Cc1ccc(C(=O)Nc2ccc(S(=O)(=O)O)c3cc(S(=O)(=O)O)cc(S(=O)(=O)O)c23)cc1NC(=O)c1cccc(NC(=O)Nc2cccc(C(=O)Nc3cc(C(=O)Nc4ccc(S(=O)(=O)O)c5cc(S(=O)(=O)O)cc(S(=O)(=O)O)c45)ccc3C)c2)c1	SIRT5	enzyme activity, inhibitor	–	1 mM	> 60
O=C(Nc1ccc(C(F)(F)F)cc1C(F)(F)F)c1cc(Cl)ccc1O	MAOB	enzyme activity, inhibitor	–	1 µM, 20 min	84
Cn1cnc(Br)c1C1=CN(c2ncnc3[nH]cnc23)CCS1	Dual specificity tyrosine-phosphorylation-regulated kinase 4 (DYRK4, Homo sapiens, UniProt Q9NR20)	enzyme activity, inhibitor, radiometric	–	2 µM	72.2
Oc1cccc(Nc2nc(-c3ccc(F)cc3F)cs2)c1	EDNRB	cell-free assay	–	10 µM	-4.3
Cc1ccc(C(=O)Nc2ccc(S(=O)(=O)O)c3cc(S(=O)(=O)O)cc(S(=O)(=O)O)c23)cc1NC(=O)c1cccc(NC(=O)Nc2cccc(C(=O)Nc3cc(C(=O)Nc4ccc(S(=O)(=O)O)c5cc(S(=O)(=O)O)cc(S(=O)(=O)O)c45)ccc3C)c2)c1	SIRT5	enzyme activity, inhibitor	–	100 µM	85
CCOC(=O)C1CSc2[nH]c(=O)sc2C1c1cn(-c2ccccc2)nc1-c1ccc(OC)cc1 (centres unmarked)	CA9	enzyme activity, inhibitor	–	0.1 µM	53.6
CC(C)CC(C)N1CCCn2c1nc1c2c(=O)n(C)c(=O)n1C (centres unmarked)	Adora1	ligand displacement, radioligand	–	25 µM, cell membranes	30
CCOC(=O)C1CSc2[nH]c(=O)sc2C1c1cn(-c2ccccc2)nc1-c1ccc(C)cc1 (centres unmarked)	CA9	enzyme activity, inhibitor	–	0.1 µM	35.5
COc1cc(N)ccc1NC(=O)c1ccccc1	MAOB	enzyme activity, inhibitor	–	1 µM, 20 min	1
CCN(Cc1ccccc1C(F)(F)F)C(=O)C1CCN(S(=O)(=O)c2ccc3[nH]ncc3c2)CC1	EDNRB	ligand displacement, radioligand	–	10 µM	8
CCN1CCCn2c1nc1c2c(=O)n(C)c(=O)n1C	Adora1	ligand displacement, radioligand	–	25 µM, cell membranes	42
CCOc1ccc(C(=O)Nc2ccc(OC(F)(F)F)cc2)cc1OCC	MAOB	enzyme activity, inhibitor	–	1 µM, 20 min	1
N#CC1CSc2[nH]c(=O)sc2C1c1cn(-c2ccccc2)nc1-c1ccc(Br)cc1 (centres unmarked)	CA9	enzyme activity, inhibitor	–	10 nM	28.9
O=C(Nc1ccccc1)c1ccc2c(c1)OCO2	MAOB	enzyme activity, inhibitor	–	1 µM, 20 min	80
CNC(=O)c1csc(Nc2cccc(C)n2)n1	MAOB	enzyme activity, inhibitor, fluorescence	–	30 µM	53
